# According to ChEMBL document CHEMBL3784960, “New 4-Functionalized Glutamate Analogues Are Selective Agonists at Metabotropic Glutamate Receptor Subtype 2 or Selective Agonists at Metabotropic Glutamate Receptor Group III” (J Med Chem, 2016):
# Calls of active or inactive are those of the source. No cut-off for these calls is given here.
# What was measured:
# [1] = molecular target: T1, Metabotropic glutamate receptor 1 (Rattus norvegicus, UniProt P23385); assay: Agonist activity at rat mGlu1 receptor expressed in HEK293 cells by intracellular Ca2+ mobilization assay; assay type: functional, cell-based
# [2] = molecular target: T2, Metabotropic glutamate receptor 2 (Rattus norvegicus, UniProt P31421); assay: Agonist activity at rat mGlu2 receptor expressed in HEK293 cells by [35S]GTP-gamma binding assay; assay type: cell-based
# T2 sequence (P31421 whole entry): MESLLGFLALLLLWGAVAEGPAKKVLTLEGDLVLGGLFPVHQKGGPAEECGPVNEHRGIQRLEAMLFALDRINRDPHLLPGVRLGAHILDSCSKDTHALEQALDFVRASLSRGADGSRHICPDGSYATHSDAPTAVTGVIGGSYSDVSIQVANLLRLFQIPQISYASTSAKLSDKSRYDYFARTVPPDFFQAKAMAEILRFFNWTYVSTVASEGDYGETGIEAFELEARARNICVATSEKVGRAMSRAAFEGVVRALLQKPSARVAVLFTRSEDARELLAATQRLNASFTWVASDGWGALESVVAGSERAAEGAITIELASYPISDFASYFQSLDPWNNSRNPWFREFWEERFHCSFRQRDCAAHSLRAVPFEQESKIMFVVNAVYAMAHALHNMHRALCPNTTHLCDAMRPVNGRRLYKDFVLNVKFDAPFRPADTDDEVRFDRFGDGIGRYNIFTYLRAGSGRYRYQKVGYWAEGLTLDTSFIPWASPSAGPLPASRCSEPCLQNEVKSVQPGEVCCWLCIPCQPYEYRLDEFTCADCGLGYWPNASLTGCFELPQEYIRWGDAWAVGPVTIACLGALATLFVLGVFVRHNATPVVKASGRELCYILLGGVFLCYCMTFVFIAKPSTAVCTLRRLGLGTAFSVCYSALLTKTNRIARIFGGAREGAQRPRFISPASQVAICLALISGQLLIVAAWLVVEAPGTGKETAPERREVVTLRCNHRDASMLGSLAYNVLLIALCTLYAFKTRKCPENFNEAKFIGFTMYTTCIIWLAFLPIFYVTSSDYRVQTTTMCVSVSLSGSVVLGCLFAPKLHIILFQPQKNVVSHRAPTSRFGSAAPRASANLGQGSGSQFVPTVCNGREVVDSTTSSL
# [3] = molecular target: T3, Metabotropic glutamate receptor 4 (Rattus norvegicus, UniProt P31423); assay: Agonist activity at rat mGlu4 receptor expressed in HEK293 cells assessed as inhibition of forskolin stimulated cAMP production; assay type: functional, cell-based
# T3 sequence (P31423 whole entry): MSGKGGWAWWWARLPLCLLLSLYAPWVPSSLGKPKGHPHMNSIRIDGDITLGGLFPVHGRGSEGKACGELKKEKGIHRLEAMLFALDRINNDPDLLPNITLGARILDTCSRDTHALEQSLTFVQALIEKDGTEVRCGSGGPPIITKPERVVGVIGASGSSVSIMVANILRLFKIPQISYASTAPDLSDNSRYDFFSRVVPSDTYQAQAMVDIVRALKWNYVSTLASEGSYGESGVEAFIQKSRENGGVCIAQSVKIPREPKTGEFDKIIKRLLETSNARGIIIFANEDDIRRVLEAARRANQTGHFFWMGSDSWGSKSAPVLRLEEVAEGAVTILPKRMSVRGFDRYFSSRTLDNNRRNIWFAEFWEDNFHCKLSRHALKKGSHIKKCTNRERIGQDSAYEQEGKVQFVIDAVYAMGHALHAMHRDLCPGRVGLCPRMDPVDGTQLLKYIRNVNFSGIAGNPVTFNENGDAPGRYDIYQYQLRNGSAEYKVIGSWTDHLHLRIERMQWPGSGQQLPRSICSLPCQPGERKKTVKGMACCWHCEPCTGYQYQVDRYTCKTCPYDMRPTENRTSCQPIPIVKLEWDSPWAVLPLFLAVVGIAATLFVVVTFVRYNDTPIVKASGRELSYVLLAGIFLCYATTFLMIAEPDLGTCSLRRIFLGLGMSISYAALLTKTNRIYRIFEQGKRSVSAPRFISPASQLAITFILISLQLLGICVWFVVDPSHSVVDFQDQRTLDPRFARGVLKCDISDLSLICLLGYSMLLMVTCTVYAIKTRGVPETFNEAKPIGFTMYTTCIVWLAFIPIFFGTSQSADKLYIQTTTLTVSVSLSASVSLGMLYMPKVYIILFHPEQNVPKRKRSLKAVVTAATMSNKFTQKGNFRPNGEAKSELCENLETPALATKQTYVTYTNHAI
# [4] = molecular target: Metabotropic glutamate receptor 2 (Homo sapiens) (UniProt Q14416); assay: Agonist activity at mGlu2 receptor (unknown origin) assessed as IP1 accumulation preincubated with 3 uM LY341495 for 20 mins followed by addition of 1 mM of compound by IP-One functional assay
# Summary of the method: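 Single-dose test in HEK293 cells cotransfected with rat receptor, chimeric Gi/Gq and EAAC1. Cells were pretreated with 3 μM LY341495 for 20 min at 37 °C, washed twice, then stimulated with 1 mM compound. IP1 was read by HTRF 24 h post-transfection. Comparison was against vehicle by one-way ANOVA with Dunnett's test.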
# [5] = molecular target: T1, Metabotropic glutamate receptor 1; assay: Agonist activity at rat mGlu1 receptor expressed in HEK293 cells assessed as IP1 accumulation by IP-One functional assay; assay type: cell-based
# Summary of the method: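 Rat group I receptor transiently electroporated into HEK293 with the EAAC1 glutamate transporter; medium switched to Glutamax at least 2 h before stimulation. IP1 was read by HTRF (IP-One kit) 24 h after transfection. Runs were at least in duplicate, with EC50 ± SEM from n = 4−6 experiments.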
# [6] = molecular target: T4, Metabotropic glutamate receptor 5 (Rattus norvegicus, UniProt P31424); assay: Agonist activity at rat mGlu5 receptor expressed in HEK293 cells assessed as IP1 accumulation by IP-One functional assay; assay type: cell-based
# T4 sequence (P31424 whole entry): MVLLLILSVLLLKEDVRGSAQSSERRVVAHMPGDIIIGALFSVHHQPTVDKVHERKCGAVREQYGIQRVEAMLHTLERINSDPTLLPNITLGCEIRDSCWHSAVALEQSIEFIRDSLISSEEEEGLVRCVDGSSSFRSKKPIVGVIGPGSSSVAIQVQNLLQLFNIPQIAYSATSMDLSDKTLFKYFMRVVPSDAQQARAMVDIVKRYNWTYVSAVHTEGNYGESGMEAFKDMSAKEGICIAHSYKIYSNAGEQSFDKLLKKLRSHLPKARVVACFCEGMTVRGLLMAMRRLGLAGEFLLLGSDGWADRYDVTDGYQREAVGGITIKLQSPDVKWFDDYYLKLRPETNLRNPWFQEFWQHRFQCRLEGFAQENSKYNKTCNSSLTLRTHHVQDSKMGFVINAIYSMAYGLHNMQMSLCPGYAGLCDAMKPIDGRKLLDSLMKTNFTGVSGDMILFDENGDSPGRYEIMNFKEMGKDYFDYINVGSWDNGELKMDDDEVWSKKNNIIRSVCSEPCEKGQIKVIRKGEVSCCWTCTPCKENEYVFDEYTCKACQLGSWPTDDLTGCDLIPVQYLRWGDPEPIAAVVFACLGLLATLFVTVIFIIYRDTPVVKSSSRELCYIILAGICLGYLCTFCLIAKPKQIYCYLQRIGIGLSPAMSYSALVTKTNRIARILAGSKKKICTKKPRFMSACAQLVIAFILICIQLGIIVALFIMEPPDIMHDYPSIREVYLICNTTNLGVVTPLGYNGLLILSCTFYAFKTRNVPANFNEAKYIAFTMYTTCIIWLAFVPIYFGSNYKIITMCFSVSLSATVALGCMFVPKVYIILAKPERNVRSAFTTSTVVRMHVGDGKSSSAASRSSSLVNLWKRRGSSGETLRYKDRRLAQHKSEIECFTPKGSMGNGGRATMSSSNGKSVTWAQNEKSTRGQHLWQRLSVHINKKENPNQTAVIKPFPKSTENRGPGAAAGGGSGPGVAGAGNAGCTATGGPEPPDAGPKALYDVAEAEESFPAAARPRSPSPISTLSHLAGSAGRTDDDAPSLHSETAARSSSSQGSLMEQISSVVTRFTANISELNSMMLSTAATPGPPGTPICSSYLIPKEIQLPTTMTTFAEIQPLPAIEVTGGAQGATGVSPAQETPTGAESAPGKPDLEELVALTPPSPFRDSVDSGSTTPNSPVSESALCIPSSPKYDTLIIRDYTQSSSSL
# [7] = molecular target: T2, Metabotropic glutamate receptor 2; assay: Agonist activity at rat mGlu2 receptor expressed in HEK293 cells assessed as IP1 accumulation by IP-One functional assay; assay type: cell-based
# Summary of the method: (§1)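 HEK293 cells were transiently electroporated with the rat receptor plus a chimeric Gi/Gq protein for PLC coupling and EAAC1. Medium was replaced by Glutamax at least 2 h before agonist. IP1 accumulation was measured by HTRF 24 h post-transfection, at least in duplicate.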
# [8] = molecular target: T3, Metabotropic glutamate receptor 4; assay: Agonist activity at rat mGlu4 receptor expressed in HEK293 cells assessed as IP1 accumulation by IP-One functional assay; assay type: cell-based
# Summary of the method: as §1, with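 “duplicate. EC50 ± SEM came from n = 4−6 experiments.” for “duplicate.”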
# [9] = molecular target: Metabotropic glutamate receptor 6 (Rattus norvegicus, UniProt P35349); assay: Agonist activity at rat mGlu6 receptor expressed in HEK293 cells assessed as IP1 accumulation by IP-One functional assay; assay type: cell-based
# Summary of the method: as §1, with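 “duplicate. EC50 ± SEM came from n = 4−6 experiments.” for “duplicate.”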
# [10] = molecular target: Metabotropic glutamate receptor 7 (Rattus norvegicus, UniProt P35400); assay: Agonist activity at rat mGlu7 receptor expressed in HEK293 cells assessed as IP1 accumulation by IP-One functional assay; assay type: cell-based
# Metabotropic glutamate receptor 7 (Rattus norvegicus, UniProt P35400), sequence (P35400 whole entry): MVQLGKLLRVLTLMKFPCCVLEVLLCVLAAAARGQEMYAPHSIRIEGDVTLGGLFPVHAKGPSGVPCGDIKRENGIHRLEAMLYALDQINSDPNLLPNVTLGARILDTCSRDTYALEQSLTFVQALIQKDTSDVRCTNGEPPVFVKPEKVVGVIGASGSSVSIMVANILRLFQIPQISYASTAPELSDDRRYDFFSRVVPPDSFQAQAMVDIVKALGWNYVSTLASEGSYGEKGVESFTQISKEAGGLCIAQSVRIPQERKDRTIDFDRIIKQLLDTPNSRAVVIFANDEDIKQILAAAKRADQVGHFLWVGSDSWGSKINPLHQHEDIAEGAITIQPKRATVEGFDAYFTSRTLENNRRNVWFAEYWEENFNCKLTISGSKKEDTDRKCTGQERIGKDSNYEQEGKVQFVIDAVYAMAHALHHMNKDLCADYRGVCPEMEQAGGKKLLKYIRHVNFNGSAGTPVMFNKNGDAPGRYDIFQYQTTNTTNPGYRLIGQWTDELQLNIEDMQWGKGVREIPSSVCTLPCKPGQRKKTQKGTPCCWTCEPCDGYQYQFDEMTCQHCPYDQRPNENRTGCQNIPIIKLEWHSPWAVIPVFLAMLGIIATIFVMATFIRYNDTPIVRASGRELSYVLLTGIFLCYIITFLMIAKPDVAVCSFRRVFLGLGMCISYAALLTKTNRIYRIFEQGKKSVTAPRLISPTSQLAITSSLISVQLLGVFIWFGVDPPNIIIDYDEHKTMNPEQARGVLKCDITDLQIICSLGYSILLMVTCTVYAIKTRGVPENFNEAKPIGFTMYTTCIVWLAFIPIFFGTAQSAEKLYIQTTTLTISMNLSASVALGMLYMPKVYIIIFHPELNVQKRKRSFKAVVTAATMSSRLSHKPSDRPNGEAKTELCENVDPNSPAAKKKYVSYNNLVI
# Summary of the method: as §1, with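 “duplicate. EC50 ± SEM came from n = 4−6 experiments.” for “duplicate.”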
# [11] = molecular target: Metabotropic glutamate receptor 8 (Rattus norvegicus, UniProt P70579); assay: Agonist activity at rat mGlu8 receptor expressed in HEK293 cells assessed as IP1 accumulation by IP-One functional assay; assay type: cell-based
# Summary of the method: as §1, with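 “duplicate. EC50 ± SEM came from n = 4−6 experiments.” for “duplicate.”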
# [12] = molecular target: T2, Metabotropic glutamate receptor 2; assay: Agonist activity at rat mGlu2 receptor by FRET based mGlu sensor assay
# Summary of the method: (§2)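 Receptor carried an N-terminal SNAP-tag and was transfected into HEK293 cells. At 24 h, surface receptors were labelled for 1 h with 100 nM SNAP-Lumi4-Tb (donor) and 60 nM SNAP Green (acceptor), washed three times, then drug was added. Time-resolved FRET was recorded at 520 nm, at least in duplicate.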
# [13] = molecular target: T5, Metabotropic glutamate receptor 3 (Rattus norvegicus, UniProt P31422); assay: Agonist activity at rat mGlu3 receptor by FRET based mGlu sensor assay
# T5 sequence (P31422 whole entry): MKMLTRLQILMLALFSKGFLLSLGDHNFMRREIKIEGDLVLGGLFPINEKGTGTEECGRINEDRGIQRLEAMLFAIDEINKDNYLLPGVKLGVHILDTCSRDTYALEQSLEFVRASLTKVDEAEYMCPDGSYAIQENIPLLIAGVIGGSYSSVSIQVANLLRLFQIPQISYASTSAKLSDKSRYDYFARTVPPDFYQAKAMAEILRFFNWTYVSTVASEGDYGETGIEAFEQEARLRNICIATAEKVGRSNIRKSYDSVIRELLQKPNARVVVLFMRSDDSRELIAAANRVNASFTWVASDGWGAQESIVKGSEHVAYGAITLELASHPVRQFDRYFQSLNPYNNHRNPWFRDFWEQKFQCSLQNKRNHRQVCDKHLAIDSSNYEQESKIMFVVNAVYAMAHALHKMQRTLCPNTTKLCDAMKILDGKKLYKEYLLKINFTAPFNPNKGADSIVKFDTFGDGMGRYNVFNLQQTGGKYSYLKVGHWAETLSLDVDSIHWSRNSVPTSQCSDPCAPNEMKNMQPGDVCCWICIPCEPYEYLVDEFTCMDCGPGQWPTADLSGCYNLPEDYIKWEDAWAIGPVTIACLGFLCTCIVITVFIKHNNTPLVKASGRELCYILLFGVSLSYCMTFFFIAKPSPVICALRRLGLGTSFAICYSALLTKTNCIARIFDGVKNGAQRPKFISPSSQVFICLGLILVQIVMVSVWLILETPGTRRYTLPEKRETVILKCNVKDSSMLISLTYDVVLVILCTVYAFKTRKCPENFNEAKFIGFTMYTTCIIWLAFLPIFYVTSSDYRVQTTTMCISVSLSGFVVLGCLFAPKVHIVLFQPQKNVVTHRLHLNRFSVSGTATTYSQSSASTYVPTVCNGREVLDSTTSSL
# Summary of the method: as §2, with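 “duplicate. EC50 ± SEM came from n = 4−6 experiments.” for “duplicate.”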
# [14] = Displacement of [3H]AMPA from rat synaptosome AMPA receptor after 30 mins by microplate scintillation counter analysis
# [15] = Displacement of [3H]KA from rat synaptosome KA receptor after 60 mins by microplate scintillation counter analysis
# Glutamate NMDA receptor = assay: Displacement of [3H]CGP from rat synaptosome NMDA receptor after 60 mins by microplate scintillation counter analysis; assay type: protein-complex assay
# [16] = molecular target: T6, Excitatory amino acid transporter 1 (Homo sapiens, UniProt P43003); assay: Inhibition of human EAAT1 assessed as [3H]Asp uptake
# [17] = molecular target: T6, Excitatory amino acid transporter 1; assay: Substrate activity at human EAAT1 assessed as [3H]Asp uptake measured up to 300 uM
# [18] = molecular target: T7, Excitatory amino acid transporter 2 (Homo sapiens, UniProt P43004); assay: Inhibition of human EAAT2 assessed as [3H]Asp uptake
# [19] = molecular target: T7, Excitatory amino acid transporter 2; assay: Substrate activity at human EAAT2 assessed as [3H]Asp uptake measured up to 300 uM
# [20] = molecular target: T8, Excitatory amino acid transporter 3 (Homo sapiens, UniProt P43005); assay: Inhibition of human EAAT3 assessed as [3H]Asp uptake
# T8 sequence (P43005 whole entry): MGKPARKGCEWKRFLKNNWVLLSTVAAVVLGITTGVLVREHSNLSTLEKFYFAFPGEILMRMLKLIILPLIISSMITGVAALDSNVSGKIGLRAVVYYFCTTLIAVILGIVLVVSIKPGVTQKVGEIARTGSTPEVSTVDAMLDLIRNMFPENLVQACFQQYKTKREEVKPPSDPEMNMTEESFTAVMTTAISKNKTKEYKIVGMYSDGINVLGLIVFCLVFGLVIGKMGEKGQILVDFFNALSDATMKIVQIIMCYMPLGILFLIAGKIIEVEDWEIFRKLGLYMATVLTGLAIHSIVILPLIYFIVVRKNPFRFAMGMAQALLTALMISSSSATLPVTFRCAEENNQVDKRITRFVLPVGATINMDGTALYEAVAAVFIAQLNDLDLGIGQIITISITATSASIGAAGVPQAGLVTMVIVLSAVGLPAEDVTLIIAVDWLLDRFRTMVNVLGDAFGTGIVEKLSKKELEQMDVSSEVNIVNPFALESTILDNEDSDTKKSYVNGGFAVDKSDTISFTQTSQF
# [21] = molecular target: Metabotropic glutamate receptor 3 (Rattus norvegicus) (UniProt P31422); assay: Agonist activity at mGlu3 receptor (rat) assessed as IP1 accumulation preincubated with 3 uM LY341495 for 20 mins followed by addition of 1 mM of compound by IP-One functional assay
# Metabotropic glutamate receptor 3 (Rattus norvegicus), sequence (P31422 whole entry, looked up): as the sequence (P31422 whole entry) above
# [22] = molecular target: T5, Metabotropic glutamate receptor 3; assay: Agonist activity at rat mGlu3 receptor expressed in HEK293 cells by [35S]GTP-gamma binding assay; assay type: cell-based
# [23] = molecular target: Metabotropic glutamate receptor 7 (Homo sapiens, UniProt Q14831); assay: Agonist activity at human mGlu7 receptor expressed in HEK293 assessed as inhibition of forskolin stimulated cAMP production; assay type: functional, cell-based
# Metabotropic glutamate receptor 7 (Homo sapiens, UniProt Q14831), sequence (Q14831 whole entry): as the sequence (P35400 whole entry) above, with G5R, V27A, H454N, T488S, S520A, N578D counted along it
# [24] = molecular target: T4, Metabotropic glutamate receptor 5; assay: Agonist activity at rat mGlu5 receptor expressed in HEK293 cells by intracellular Ca2+ mobilization assay; assay type: functional, cell-based
SMILES,EC50 [1] [µM],EC50 ([2]; read-out: EC50) [µM],EC50 [3] [µM],EC50 [22] [µM],EC50 [23] [µM],EC50 [24] [µM],further results
N[C@@H](C[C@]1(C(=O)O)C[C@@H]1C(=O)O)C(=O)O,,,,,,,Activity [4]: Active; EC50 [5]: > 1000 µM; EC50 [6]: > 1000 µM; EC50 [7]: 33.7 µM; EC50 [8]: > 1000 µM; EC50 [9]: > 1000 µM; EC50 [10]: > 1000 µM; EC50 [11]: > 1000 µM; EC50 [12]: 119 µM; EC50 [13]: > 1000 µM; IC50 [14]: > 100 µM; IC50 [15]: > 100 µM; Ki (Glutamate NMDA receptor): > 100 µM; IC50 [16]: > 300 µM; Activity [17]: inactive; IC50 [18]: > 300 µM; Activity [19]: inactive; IC50 [20]: > 300 µM; Activity [21]: inactive
N[C@@H](CCC(=O)O)C(=O)O [GLUTAMIC ACID],,,,0.06,1.18,,EC50 [8]: 9.49 µM; EC50 [9]: 65.1 µM; EC50 [11]: 14 µM; EC50 [13]: 3.4 µM
NCC[C@H](C[C@H](N)C(=O)O)C(=O)O,> 1000,> 1000,> 1000,> 1000,> 1000,> 1000,
NCCC[C@H](C[C@H](N)C(=O)O)C(=O)O,> 1000,49,> 1000,> 1000,> 1000,> 1000,EC50 ([2]; read-out: pEC50 (converted)): 4.9 µM
CNC(=O)CC[C@H](C[C@H](N)C(=O)O)C(=O)O,> 1000,> 1000,> 1000,,,> 1000,

# Second part, led by results:
EC50 [1] [µM],EC50 ([2]; read-out: EC50) [µM],EC50 [3] [µM],EC50 [22] [µM],EC50 [23] [µM],EC50 [24] [µM],SMILES,further results
> 1000,> 1000,> 1000,,,,CCC[C@H](C[C@H](N)C(=O)O)C(=O)O,
> 1000,> 1000,> 1000,> 1000,> 1000,> 1000,N[C@@H](C[C@@H](CCC(=O)NO)C(=O)O)C(=O)O,
> 1000,> 1000,> 1000,> 1000,> 1000,> 1000,N#CCC[C@H](C[C@H](N)C(=O)O)C(=O)O,
> 1000,> 1000,> 1000,> 1000,> 1000,> 1000,N[C@@H](C[C@@H](CC(=O)O)C(=O)O)C(=O)O,
